From ChEMBL document CHEMBL1140988 (Eur J Med Chem, 2008)

Columns and labels:
[1] = molecular target: T1, Cannabinoid receptor 2 (Homo sapiens, UniProt P34972); assay: Displacement of [3H]WIN-55212-2 from human CB2 receptor expressed in CHO cells at 10 uM; type: cell-based
How it was run: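 Human CB2 expressed in CHO cell membranes, competitive binding run by an outside contract lab. [3H]-WIN 55212-2 at 0.8 nM was displaced by test compound at 10 μM. Specific binding is total minus non-specific, the latter measured with excess unlabelled ligand. Reported as % displacement of control specific binding, n = 2.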

[2] = molecular target: T2, Cannabinoid receptor 1 (Homo sapiens, UniProt P21554); assay: Displacement of [3H]CP-55940 from human CB1 receptor expressed in CHO cells at 10 uM; type: cell-based
How it was run: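 Competitive binding on membranes of CHO cells expressing human CB1, run by an outside contract lab. Radioligand was [3H]-CP 55940 at 0.5 nM and test compound was at 10 μM. Non-specific binding was set with an excess of unlabelled ligand. Values are % of control specific binding (displacement), n = 2.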

[3] = molecular target: T1, Cannabinoid receptor 2; assay: Displacement of [3H]WIN-55212-2 from human CB2 receptor expressed in CHO cells; type: cell-based
How it was run: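 Non-specific binding was defined with excess unlabelled ligand. Ki was derived from IC50 by the Cheng-Prusoff equation, Ki = IC50/(1 + L/KD), using radioligand concentration and KD.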

[4] = molecular target: T2, Cannabinoid receptor 1; assay: biochemical; type: cell-based, CHO

T2 sequence (P21554 whole entry): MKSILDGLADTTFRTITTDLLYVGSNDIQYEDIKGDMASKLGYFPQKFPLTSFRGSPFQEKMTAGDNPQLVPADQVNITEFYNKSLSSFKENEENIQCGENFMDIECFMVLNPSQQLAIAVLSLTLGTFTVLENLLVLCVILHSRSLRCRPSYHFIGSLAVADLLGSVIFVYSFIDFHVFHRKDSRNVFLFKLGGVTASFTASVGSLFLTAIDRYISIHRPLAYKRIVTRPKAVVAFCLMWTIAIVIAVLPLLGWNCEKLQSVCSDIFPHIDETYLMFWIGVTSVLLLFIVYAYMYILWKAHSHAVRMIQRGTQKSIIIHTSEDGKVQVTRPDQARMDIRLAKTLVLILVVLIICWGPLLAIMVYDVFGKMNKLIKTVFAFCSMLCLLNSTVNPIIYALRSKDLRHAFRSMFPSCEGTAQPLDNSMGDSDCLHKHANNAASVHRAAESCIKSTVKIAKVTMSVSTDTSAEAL
T1 sequence (P34972 whole entry): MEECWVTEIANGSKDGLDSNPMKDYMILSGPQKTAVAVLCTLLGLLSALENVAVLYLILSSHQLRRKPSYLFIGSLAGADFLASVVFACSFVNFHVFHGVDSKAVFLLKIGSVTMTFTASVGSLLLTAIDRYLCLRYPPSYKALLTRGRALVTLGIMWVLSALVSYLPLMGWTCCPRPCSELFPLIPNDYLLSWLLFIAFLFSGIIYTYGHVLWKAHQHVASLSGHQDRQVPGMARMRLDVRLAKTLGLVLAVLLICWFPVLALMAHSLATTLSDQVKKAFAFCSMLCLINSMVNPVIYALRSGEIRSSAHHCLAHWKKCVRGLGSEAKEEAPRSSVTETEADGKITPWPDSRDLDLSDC

Activity [1] [%]	Activity [2] [%]	Ki [3] [nM]	Ki [4] [nM]	SMILES
76	64			COc1ccc(-c2c(C(=O)NC3CCCCC3)cnn2-c2ccc(Cl)cc2Cl)cc1
44	81			O=C(NC1CCCCC1)c1cnn(-c2ccc(Cl)cc2Cl)c1-c1ccc(Br)cc1
84	94	1900	1300	O=C(NN1CCCCC1)c1cnn(-c2ccc(Cl)cc2Cl)c1-c1ccc(I)cc1
-9	30			O=C(NN1CCOCC1)c1cnn(-c2ccc(Cl)cc2Cl)c1-c1ccc(F)cc1
14	39			O=C(NCCN1CCCCC1)c1cnn(-c2ccc(Cl)cc2Cl)c1-c1ccc(Cl)cc1
45	59			O=C(c1cnn(-c2ccc(Cl)cc2Cl)c1-c1ccc(Cl)cc1)N1CCCCC1
61	90		1100	O=C(NC1CCCCCC1)c1cnn(-c2ccc(Cl)cc2Cl)c1-c1ccc(I)cc1
60	88		1100	O=C(NC1CCCCCC1)c1cnn(-c2ccc(Cl)cc2Cl)c1-c1ccc(Br)cc1
60	91		210	O=C(NC1CC1)c1cnn(-c2ccc(Cl)cc2Cl)c1-c1ccc(I)cc1
64	75			O=C(NN1CCCCCC1)c1cnn(-c2ccc(Cl)cc2Cl)c1-c1ccc(Cl)cc1
22	72			O=C(NC12CC3CC(CC(C3)C1)C2)c1cnn(-c2ccc(Cl)cc2Cl)c1-c1ccc(Cl)cc1
50	78			O=C(NC1CCCCCC1)c1cnn(-c2ccc(Cl)cc2Cl)c1-c1ccc(Cl)cc1
69	58			O=C(c1cnn(-c2ccc(Cl)cc2Cl)c1-c1ccc(Cl)cc1)N1CCc2ccccc2C1
42	78			CN1CCN(NC(=O)c2cnn(-c3ccc(Cl)cc3Cl)c2-c2ccc(I)cc2)CC1
44	84			O=C(NC1CCCCCCC1)c1cnn(-c2ccc(Cl)cc2Cl)c1-c1ccc(Cl)cc1
27	29			Cc1ccc(-c2c(C(=O)NN3CCCCC3)cnn2-c2ccc(Cl)cc2Cl)cc1
43	49			O=C(c1cnn(-c2ccc(Cl)cc2Cl)c1-c1ccc(Cl)cc1)N1CCCC1

Activity [1] [%]	Activity [2] [%]	Ki [3] [nM]	Ki [4] [nM]	SMILES
7	62			O=C(NC1CC1)c1cnn(-c2ccc(Cl)cc2Cl)c1-c1ccc(F)cc1
61	82			O=C(NC1CCCC1)c1cnn(-c2ccc(Cl)cc2Cl)c1-c1ccc(Cl)cc1
43	84		1000	O=C(NC1CC1)c1cnn(-c2ccc(Cl)cc2Cl)c1-c1ccc(Br)cc1
56	86			O=C(NN1CC2CCCC2C1)c1cnn(-c2ccc(Cl)cc2Cl)c1-c1ccc(Cl)cc1 (centres undefined)
-12	67	30000	2600	CN1CCN(NC(=O)c2cnn(-c3ccc(Cl)cc3Cl)c2-c2ccc(Br)cc2)CC1
-23	61		16000	CN1CCN(NC(=O)c2cnn(-c3ccc(Cl)cc3Cl)c2-c2ccc(Cl)cc2)CC1
44	76			O=C(NC12CC3CC(CC(C3)C1)C2)c1cnn(-c2ccc(Cl)cc2Cl)c1-c1ccc(I)cc1
30	87	21000	850	O=C(NC1CC1)c1cnn(-c2ccc(Cl)cc2Cl)c1-c1ccc(Cl)cc1
18	69			O=C(NC1CCCCC1)c1cnn(-c2ccc(Cl)cc2Cl)c1-c1ccc(F)cc1
52	68			O=C(NC1CCCCC1)c1cnn(-c2ccc(Cl)cc2Cl)c1-c1ccc(Cl)cc1
55	74			O=C(NN1CCCCC1)c1cnn(-c2ccc(Cl)cc2Cl)c1-c1ccc(Br)cc1
46	48			Cc1ccc(-c2c(C(=O)NC3CCCCC3)cnn2-c2ccc(Cl)cc2Cl)cc1
12	65			O=C(NN1CCOCC1)c1cnn(-c2ccc(Cl)cc2Cl)c1-c1ccc(Cl)cc1
37	79			O=C(NN1CCCCC1)c1cnn(-c2ccc(Cl)cc2Cl)c1-c1ccc(Cl)cc1
7	43			O=C(NN1CCCCC1)c1cnn(-c2ccc(Cl)cc2Cl)c1-c1ccc(F)cc1
59	64			O=C(NC1CCCCC1)c1cnn(-c2ccc(Cl)cc2Cl)c1-c1ccc(I)cc1
70	58			COc1ccc(-c2c(C(=O)NN3CCCCC3)cnn2-c2ccc(Cl)cc2Cl)cc1
